The text below walks through data of ChEMBL document CHEMBL1142952, “Design, synthesis, and activity of 2-imidazol-1-ylpyrimidine derived inducible nitric oxide synthase dimerization inhibitors” (J Med Chem, 2007).

Broadly, the IC50 is the midpoint of a concentration-inhibition curve. Broadly, the clearance is the volume of plasma or blood freed of the substance per unit of time. Higher therefore signals a high capacity for elimination. By bioavailability is commonly meant dose-corrected exposure relative to a reference, in per cent. In general, half-life refers to the time needed for the level to fall by half in the phase considered. The low end stands for rapid decline, the high end for slow decline.

Series [1] has as its target Nitric oxide synthase, inducible (Homo sapiens, UniProt P35228). Nature of the series: Inhibition of cytokine-induced iNOS expressed in human A172 cells assessed as inhibition of NO formation. It is filed as cell-based, A 172.
Series [2] addresses Nitric oxide synthase, inducible (Rattus norvegicus) (UniProt Q06518). The series is described as follows: Activity against rat cerebellum iNOS upto 1 uM.
Series [3] can be described thus: Inhibition of vaccinia virus system-induced human NOS expressed in BSC1 cells. It is filed as cell-based. The following applies: bsc-1.
A short description of series [4]: Inhibition of tetracycline system-induced human NOS expressed in SF9 cells. In a few lines:
(§1)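 SF9 cells carrying a tetracycline-induced system expressing one NOS isoform (iNOS, ecNOS or bcNOS); cellular NO formation inhibition measured, compounds up to 10 µM.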

The subject of series [5] is BSC-1. Nature of the series: Selectivity ratio, IC50 for ecNOS/IC50 for iNOS using vaccinia virus-induced system in BSC1 cells. It is filed as cell-based. The following applies: Homo sapiens. The gist of the method:
(§2)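 For each compound, the IC50 against bcNOS (b/i) or ecNOS (e/i) is divided by the iNOS IC50 from the same BSC-1 vaccinia system.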

For series [6], the system named is BSC-1. The series is described as follows: Selectivity ratio, IC50 for bcNOS/IC50 for iNOS using vaccinia virus-induced system in BSC1 cells. Conditions: Homo sapiens. It is filed as cell-based. The gist of the method: as §2
The test system of series [7] is Sf9. The series is described as follows: Selectivity ratio, IC50 for ecNOS/IC50 for iNOS using tetracycline-induced system in SF9 cells. It is filed as cell-based. The following applies: Homo sapiens. The gist of the method:
as §1

Series [8] has as its system Sf9. Nature of the series: Selectivity ratio, IC50 for bcNOS/IC50 for iNOS using tetracycline-induced system in SF9 cells. It is filed as cell-based. The following applies: Homo sapiens. The gist of the method:
as §1

Series [9] can be described thus: Clearance in dog at 3 mg/kg. It is filed as ADME, organism-based, Canis lupus familiaris. Also noted: dose 3 mg/kg. Conditions: in vivo.
Series [10] is described as follows: Bioavailability in dog at 3 mg/kg, po. It is filed as ADME, organism-based, Canis lupus familiaris. Conditions: in vivo.
A further series relates to Rattus norvegicus. Nature of the series: Amelioration of adjuvant-induced arthritis in sc dosed Lewis rat. It is filed as functional, organism-based. In a few lines: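 Adult male Lewis rats immunized intradermally at the proximal tail with Mycobacterium butyricum in incomplete Freund's adjuvant (10 mg/mL, 0.1 mL). Starting the next day, dosed subcutaneously at 3, 10 or 30 mg/kg or vehicle twice daily (12 h apart); naive group untreated; 10 rats per group. Weighed and clinically scored (0-4 per limb) 3 times weekly; radiological scoring; sacrifice at day 34-35.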

Series [11] in a line: Half life in rat at 10 mg/kg, iv. It is filed as ADME, organism-based. The arrangement: dose 10 mg/kg, route intravenous. Conditions: in vivo.
Series [12] in a line: Bioavailability in po and iv dosed rat 10 mg/kg, po. It is filed as ADME, organism-based. Conditions: in vivo.
A short description of series [13]: Half life in dog at 3 mg/kg, iv. It is filed as ADME, organism-based, Canis lupus familiaris. Also noted: dose 3 mg/kg, route intravenous. The following applies: in vivo.

The source made the active and inactive calls. A value given as a limit tells only on which side of the number the result lay.

Chain of Nitric oxide synthase, inducible (P35228 whole entry): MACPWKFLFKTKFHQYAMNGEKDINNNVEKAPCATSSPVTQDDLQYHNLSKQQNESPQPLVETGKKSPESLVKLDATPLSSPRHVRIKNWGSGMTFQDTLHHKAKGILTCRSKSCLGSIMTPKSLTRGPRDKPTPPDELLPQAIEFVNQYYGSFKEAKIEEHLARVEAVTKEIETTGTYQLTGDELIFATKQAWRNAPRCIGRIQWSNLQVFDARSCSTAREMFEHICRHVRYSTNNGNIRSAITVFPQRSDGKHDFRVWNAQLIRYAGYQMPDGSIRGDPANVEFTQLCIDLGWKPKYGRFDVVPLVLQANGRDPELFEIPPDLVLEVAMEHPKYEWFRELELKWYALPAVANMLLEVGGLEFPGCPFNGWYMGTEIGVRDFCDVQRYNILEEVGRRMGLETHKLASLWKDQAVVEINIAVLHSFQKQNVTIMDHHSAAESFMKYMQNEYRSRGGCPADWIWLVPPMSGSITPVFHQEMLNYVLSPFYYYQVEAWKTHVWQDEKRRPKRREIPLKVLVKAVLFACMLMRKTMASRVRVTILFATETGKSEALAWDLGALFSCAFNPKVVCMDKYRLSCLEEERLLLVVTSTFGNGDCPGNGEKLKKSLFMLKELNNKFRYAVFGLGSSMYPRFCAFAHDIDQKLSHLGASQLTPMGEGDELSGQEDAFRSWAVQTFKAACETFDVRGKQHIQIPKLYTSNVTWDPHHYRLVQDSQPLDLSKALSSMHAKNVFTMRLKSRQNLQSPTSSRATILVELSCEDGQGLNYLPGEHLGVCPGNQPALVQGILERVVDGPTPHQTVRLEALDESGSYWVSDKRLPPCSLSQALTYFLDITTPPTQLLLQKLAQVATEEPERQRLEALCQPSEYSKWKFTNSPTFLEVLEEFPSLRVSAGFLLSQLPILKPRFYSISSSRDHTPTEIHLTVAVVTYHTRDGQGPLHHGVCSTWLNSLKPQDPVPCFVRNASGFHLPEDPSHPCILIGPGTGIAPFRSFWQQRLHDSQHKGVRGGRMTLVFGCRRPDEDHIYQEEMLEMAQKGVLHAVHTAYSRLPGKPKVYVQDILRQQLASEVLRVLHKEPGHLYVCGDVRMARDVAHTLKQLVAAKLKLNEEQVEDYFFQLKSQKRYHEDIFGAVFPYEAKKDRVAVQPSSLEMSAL
Chain of Nitric oxide synthase, inducible (Rattus norvegicus) (Q06518 whole entry): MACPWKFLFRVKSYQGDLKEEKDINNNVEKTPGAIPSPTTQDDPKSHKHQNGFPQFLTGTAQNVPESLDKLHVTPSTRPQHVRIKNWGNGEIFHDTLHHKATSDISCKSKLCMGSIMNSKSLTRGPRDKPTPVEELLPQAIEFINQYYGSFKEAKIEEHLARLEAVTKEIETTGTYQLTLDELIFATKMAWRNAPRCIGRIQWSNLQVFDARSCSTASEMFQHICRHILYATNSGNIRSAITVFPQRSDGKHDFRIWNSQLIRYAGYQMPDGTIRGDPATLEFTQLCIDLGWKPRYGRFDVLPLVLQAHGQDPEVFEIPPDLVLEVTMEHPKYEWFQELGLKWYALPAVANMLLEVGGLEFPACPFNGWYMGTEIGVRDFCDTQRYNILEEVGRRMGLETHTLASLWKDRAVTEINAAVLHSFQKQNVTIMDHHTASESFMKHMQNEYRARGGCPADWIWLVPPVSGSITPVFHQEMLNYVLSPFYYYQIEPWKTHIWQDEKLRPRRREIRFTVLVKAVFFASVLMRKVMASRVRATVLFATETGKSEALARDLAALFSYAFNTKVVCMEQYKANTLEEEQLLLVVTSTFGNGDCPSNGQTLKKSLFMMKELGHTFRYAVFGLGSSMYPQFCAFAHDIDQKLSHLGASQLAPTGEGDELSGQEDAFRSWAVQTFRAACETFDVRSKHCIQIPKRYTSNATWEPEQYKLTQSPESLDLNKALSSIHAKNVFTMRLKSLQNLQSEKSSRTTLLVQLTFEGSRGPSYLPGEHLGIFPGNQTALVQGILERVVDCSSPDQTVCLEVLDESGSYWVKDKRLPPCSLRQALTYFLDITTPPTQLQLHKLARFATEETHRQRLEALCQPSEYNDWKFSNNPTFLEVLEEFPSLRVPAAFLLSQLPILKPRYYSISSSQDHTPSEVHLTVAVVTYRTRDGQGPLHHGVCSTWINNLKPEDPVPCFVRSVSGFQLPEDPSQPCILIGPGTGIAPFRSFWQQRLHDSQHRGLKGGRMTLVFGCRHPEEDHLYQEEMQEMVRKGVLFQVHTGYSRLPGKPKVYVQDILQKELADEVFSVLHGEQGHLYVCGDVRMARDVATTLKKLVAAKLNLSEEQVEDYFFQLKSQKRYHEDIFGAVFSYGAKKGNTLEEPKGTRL

For the molecule `Cc1cc(N2CCN(C(=O)C(C)C)[C@H](CC(=O)NCc3ccc4c(c3)OCO4)C2)nc(-n2ccnc2)n1`, the 50% inhibitory concentration (IC50) turned out to be 0.75 nM in [1], 350 nM in series [3] and 130 nM in series [4]. For the same molecule, the result in series [2] was inactive. Also, the Ratio IC50 in the series on BSC-1 [5] is greater than 400; in the series on BSC-1 [6], 29; with Sf9 [7] it was 74; with Sf9 [8] it was 80.
In the case of `CCc1cc(N2CCC[C@@H]2C(=O)NCCc2ccc3c(c2)OCO3)nc(-n2ccnc2)n1`, the IC50 in series [1] was determined as 0.52 nM; in series [3] it was 25 nM; in series [4], 16 nM. Also, the result in series [2] was inactive. Moreover, the Ratio IC50 in the series with BSC-1 [5] is greater than 3800; in the series with BSC-1 [6], 67; with Sf9 [7] it was 170; with Sf9 [8], 280.
Consider `COC(=O)N1CCN(c2ccnc(-n3ccnc3)n2)C(CC(=O)NCc2ccc3c(c2)OCO3)C1` (stereo unspecified), for which the values for the IC50 in series [1], in series [3] and in series [4] were 0.38 nM, 24 nM and 12 nM, respectively. In series [2], the outcome was inactive. The Ratio IC50 is 1700 in the series on BSC-1 [5], 5 in the series with BSC-1 [6], 82 with Sf9 [7] and 25 in the series with Sf9 [8].
For `COC(=O)N1CCN(c2ccnc(-n3ccnc3)n2)[C@@H](CC(=O)NCc2ccc3c(c2)OCO3)C1`, the half-inhibitory concentration (IC50) came to 0.24 nM in [1], 18 nM in series [3] and 10 nM in [4]. Moreover, the outcome in series [2] was inactive. Also, the Ratio IC50 in the series with BSC-1 [5] turned out to be 1100; in the series with BSC-1 [6], 6; in the series with Sf9 [7], 32; with Sf9 [8] it was 16.
In the case of `O=C(C[C@H]1CCCN1c1ccnc(-n2ccnc2)n1)NCc1ccc2c(c1)OCO2`, the IC50 in series [1] is 0.28 nM; in [3], 5.6 nM; in [4] it was 5.5 nM. Moreover, in [2], the result was inactive. For the same molecule, the Ratio IC50 in the series on BSC-1 [5] was 2900; in the series with BSC-1 [6], 5; with Sf9 [7], 47; with Sf9 [8], 6.
Take `O=C(NCCc1ccc2c(c1)OCO2)[C@H]1CCCN1c1ccnc(-n2ccnc2)n1`: the IC50 in series [1] was 0.48 nM; in [3] it was 25 nM; in series [4], 11 nM. In series [2], the outcome was inactive. In addition, the Ratio IC50 with BSC-1 [5] is greater than 2000; with BSC-1 [6] it was 19; with Sf9 [7], 181; in the series on Sf9 [8] it was 74.
As to `Cc1cc(N2CCC[C@@H]2CC(=O)NCc2ccc3c(c2)OCO3)nc(-n2ccnc2)n1`, the IC50 in [1] was 0.12 nM; in series [3], 5.9 nM; in series [4], 4.5 nM. Also, the result in series [2] was inactive. Moreover, the Ratio IC50 with BSC-1 [5] was 1000; with BSC-1 [6], 8; in the series on Sf9 [7], 91; with Sf9 [8] it was 27.
Regarding `Cc1cc(N2CCN(C(=O)C(C)C)C(CC(=O)NCc3ccc4c(c3)OCO4)C2)nc(-n2ccnc2)n1` (stereo unspecified), the results for the IC50 in [1], in series [3] and in series [4] were 1.9 nM, 80 nM and 46 nM, respectively. The result in series [2] was inactive. In addition, the Ratio IC50 with BSC-1 [5] was greater than 300; with BSC-1 [6] it was 80; in the series with Sf9 [7], 240; in the series with Sf9 [8] it was 120.
On to `COc1cccc(CNC(=O)CC2CCCCN2c2ccnc(-n3ccnc3)n2)c1` (stereo unspecified), for which the IC50 in series [1] came to 3.7 nM; in series [3] it was 230 nM. Further, in series [2], the outcome was inactive. The Ratio IC50 with BSC-1 [5] is greater than 430; with BSC-1 [6], 4.
As for `CC(C)CCN1CCN(c2ccnc(-n3ccnc3)n2)C(CC(=O)NCc2ccc3c(c2)OCO3)C1` (stereo unspecified), the figures for the IC50 in series [1] and in [3] were 1 nM and 10 nM, respectively. In addition, the result in series [2] was inactive. The Ratio IC50 with BSC-1 [5] amounted to 1000; in the series on BSC-1 [6], 6.
For `O=C(CC1CCCCN1c1cc(Cl)nc(-n2ccnc2)n1)NCc1ccc2c(c1)OCO2` (stereo unspecified), in that order: 0.49 nM, 9 nM, “inactive”, 1100 and 5.
For `O=C(CC1CCCCN1c1cc(-n2ccnc2)nc(-n2ccnc2)n1)NCc1ccc2c(c1)OCO2` (stereo unspecified), the IC50 is 35 nM in [1] and 515 nM in series [3]. Besides, the result in series [2] was inactive. For the same molecule, the Ratio IC50 came to 130 in the series on BSC-1 [5] and 13 with BSC-1 [6].
On to `Cc1cc(N2CCCCC2CC(=O)NCc2ccc3c(c2)OCO3)nc(-n2ccnc2)n1` (stereo unspecified), for which the results for the IC50 in series [1] and in series [3] were 4.1 nM and 16 nM, respectively. Besides, in [2], the result was inactive. Also, the results for the Ratio IC50 in the series with BSC-1 [5] and in the series with BSC-1 [6] were 1200 and 5, respectively.
Turning to `CN(C)c1ccc(CNC(=O)CC2CCCCN2c2ccnc(-n3ccnc3)n2)cc1` (stereo unspecified), the values for the IC50 in series [1] and in series [3] were 66 nM and 245 nM, respectively. In series [2], the result was inactive. Also, the figures for the Ratio IC50 in the series on BSC-1 [5] and in the series on BSC-1 [6] were 86 and 29, respectively.
Consider `CC(=O)N1CCN(c2cc(C)nc(-n3ccnc3)n2)CC1CC(=O)NCc1ccc2c(c1)OCO2` (stereo unspecified), for which the figures for the IC50 in series [1] and in [3] were 8.5 nM and 340 nM, respectively. Further, the result in series [2] was inactive. Moreover, the Ratio IC50 in the series with BSC-1 [5] was greater than 320; in the series with BSC-1 [6] it was greater than 32.
`CN1CCN(c2ccnc(-n3ccnc3)n2)C(CC(=O)NCc2ccc3c(c2)OCO3)C1` (stereo unspecified): the IC50 came out at 0.48 nM in [1] and 11 nM in [3]. In addition, in series [2], the outcome was inactive. Besides, the Ratio IC50 in the series on BSC-1 [5] is 1300; in the series with BSC-1 [6] it was 2.
Take `O=C(CC1CN(Cc2ccccc2)CCN1c1ccnc(-n2ccnc2)n1)NCc1ccc2c(c1)OCO2` (stereo unspecified): the IC50 came to 1 nM in [1] and 13 nM in series [3]. Besides, the outcome in series [2] was inactive. The Ratio IC50 in the series with BSC-1 [5] is 770; in the series on BSC-1 [6], 7.
In turn, `Cc1cc(N2CCC[C@@H]2C(=O)NCCc2ccc3c(c2)OCO3)nc(-n2ccnc2)n1` displayed a clearance in series [9] of 4.5 mL/min/kg. Moreover, the bioavailability in series [10] was 71%; in [12] it was 21%. Besides, the result (in the series on Rattus norvegicus; in series [2]) was inactive. In addition, the results for the IC50 in series [1], in series [3] and in series [4] were 0.29 nM, 20 nM and 14 nM, respectively. The Ratio IC50 in the series with BSC-1 [5] is greater than 5000; in the series on BSC-1 [6], 62; in the series with Sf9 [7], 540; in the series on Sf9 [8], 327. In addition, the half-life in [11] is 0.7 h; in [13], 2.5 h.
Turning to `CCc1cc(N2CCC[C@@H]2CC(=O)NCc2ccc3c(c2)OCO3)nc(-n2ccnc2)n1`, the IC50 in series [1] came to 0.13 nM; in series [3] it was 7.5 nM; in series [4] it was 7.1 nM. Moreover, the outcome in series [2] was inactive. The Ratio IC50 in the series on BSC-1 [5] stood at 7800; in the series on BSC-1 [6], 15; in the series on Sf9 [7], 65; with Sf9 [8] it was 18.
